Published values gathered from unrelated publications.
Target: Maternal embryonic leucine zipper kinase (MELK, Homo sapiens, UniProt Q14680)

| Structure (SMILES) | test | system | setting | quantity | value |
| --- | --- | --- | --- | --- | --- |
| CN(c1ncccc1CNc1nc(Nc2ccc3c(c2)CC(=O)N3)ncc1C(F)(F)F)S(C)(=O)=O | enzyme activity, inhibitor |  | 1 µM | inhibition | 90.4% |
| Cc1ncc([N+](=O)[O-])n1C(=NO)c1ccccc1C(F)(F)F | enzyme activity, inhibitor |  | 10 µM | inhibition | 13.9% |
| Cc1cnc(NC2CCOCC2)nc1-n1cnc(C(=O)NC(CN)c2cc(F)cc(Cl)c2)c1 (centres unmarked) | enzyme activity, inhibitor, radiometric |  | 1 µM | remaining activity | 49% |
| C[C@H](NC(=O)c1cnc2n1[C@](C)(Cc1ccc(C#N)cc1)C(=O)N2c1cc(Cl)c(F)c(Cl)c1)C(=O)NC1(c2ccccn2)CC1 | cell-free assay, competition with immobilised ligand |  | 1 µM | remaining binding | 86% |
| COc1cc(Cl)c(C(=O)N[C@@H](CN[C@H]2CC[C@@H](N)CC2)Cc2ccc(C#N)cc2)cc1-c1ccc(CN[C@H](C)c2ccc(C)cc2)o1 | enzyme activity, inhibitor |  | 1 µM | remaining activity | 98% |
| O=C1NC(=O)c2cc(Nc3ccc(F)cc3)c(Nc3ccc(F)cc3)cc21 | cell-free assay |  | 0.5 µM | remaining signal | 92% |
| COc1cc(/C=C/C(=O)CC(=O)/C=C/c2ccc(O)c(OC)c2)ccc1O | enzyme activity, inhibitor |  | 1 µM | activity vs control | 74% |
| CCN(CC)CCNC(=O)c1c(C)[nH]c(/C=C2\C(=O)Nc3ccc(F)cc32)c1C | enzyme activity, inhibitor |  | 10 µM | inhibition | 99% |
| CCN1CCN(Cc2ccc(NC(=O)c3ccc(C)c(/C=C/c4cnc5[nH]ccc5c4OC)c3)cc2C(F)(F)F)CC1 | target engagement in cells, inhibitor, chemoproteomics | A-375 | 50 nM | inhibition | -10.4% |
| Cc1noc([C@H]2C[C@@H](c3ccc(C(F)(F)F)cc3)CN(C(=O)N3CCS(=O)(=O)C3)C2)n1 | cell-free assay, competition with immobilised ligand |  | 1 µM | remaining binding | 100% |
| CC(C)(C)C(=O)c1sc(NC2CCCCC2)nc1N | enzyme activity, inhibitor |  | 10 µM | remaining activity | 89% |
| N#CCCc1ccc2c(c1)-c1[nH]c3ccc([N+](=O)[O-])cc3c1CC(=O)N2 | cell-free assay |  | 0.5 µM | remaining signal | 88.6% |
| COc1cc(Nc2cnc(C#N)c(O[C@H](C)CN(C)C)n2)ncc1-c1cnn(C)c1 | enzyme activity, inhibitor, radiometric |  | 1 µM | remaining activity | 109% |
| CNC(=O)c1cc(Oc2ccc(NC(=O)Nc3ccc(Cl)c(C(F)(F)F)c3)cc2)ccn1 | enzyme activity, inhibitor |  | 0.3 µM | inhibition | 4% |
| C[C@@H](c1cccc(C#N)c1)n1cc(Cl)cc(C(N)=O)c1=N | cell-free assay, competition with immobilised ligand |  | 1 µM | remaining binding | 78% |
| Cc1ccc(C(=O)Nc2ccc(CN3CCN(C)CC3)c(C(F)(F)F)c2)cc1C#Cc1cnc2cccnn12 | enzyme activity, inhibitor |  | 23.5 nM | remaining activity | 61% |

| Structure (SMILES) | test | system | setting | quantity | value |
| --- | --- | --- | --- | --- | --- |
| CC/C(=N\NC(=O)NCc1cccc(O)c1)c1ccc(O)c(C)c1O | enzyme activity, inhibitor |  | 0.1 µM | inhibition | 0.7% |
| Nc1ncnc2occ(-c3ccc(NC(=O)Nc4cc(C(F)(F)F)ccc4F)cc3)c12 | cell-free assay, inhibitor |  | 20 µM | remaining signal | 8.1% |
| C[C@@]1(Cc2ccc(C#N)cc2)C(=O)N(c2cc(Cl)cc(Cl)c2)c2ncc(C(=O)NC3(c4nc(C5CCC5)no4)CC3)n21 | cell-free assay, competition with immobilised ligand |  | 1 µM | remaining binding | 89% |
| Nc1nc(Nc2ccccc2)sc1C(=O)c1c(F)cccc1F | enzyme activity, inhibitor |  | 10 µM | remaining activity | 47% |
| CC(C)(C)c1nc(-c2cccc(NS(=O)(=O)c3c(F)cccc3F)c2F)c(-c2ccnc(N)n2)s1 | enzyme activity, inhibitor, radiometric |  | 1 µM | remaining activity | 27% |
| FC(F)(F)Oc1cccc(-c2cnc3ccc(-c4ccncc4)nn23)c1 | enzyme activity, inhibitor, radiometric |  | 1 µM | activity vs control | 84% |
| CN(C)CC#Cc1ccc(OCCCc2sc(N3CCc4cccc(C(=O)Nc5nc6ccccc6s5)c4C3)nc2C(=O)O)c(F)c1 | cell-free assay, competition with immobilised ligand |  | 1 µM | remaining binding | 78% |
| COc1cc2ncnc(Nc3ccc(Oc4ccccc4)cc3C)c2cc1OC | enzyme activity, inhibitor |  | 1 µM | inhibition | 0% |
| CN(C)C(=O)Cn1cc(-c2nc([C@@](C)(c3ccc(-c4cnc(N)nc4)cc3)C3CC3)no2)cn1 | cell-free assay, competition with immobilised ligand |  | 1 µM | remaining binding | 87% |
| C#Cc1cccc(Nc2ncnc3cc(OCCOC)c(OCCOC)cc23)c1 | cell-free assay |  | 0.5 µM | remaining signal | 88.6% |
| CO[C@@H](C)c1c(Nc2ccc([C@@H](N(C)C(=O)C3CCS(=O)(=O)CC3)C(F)(F)F)cc2)cnc2cc(Cl)nn12 | cell-free assay, competition with immobilised ligand |  | 1 µM | remaining binding | 52% |
| COc1cc2c(Nc3ccc(Br)cc3F)ncnc2cc1OCC1CCN(C)CC1 | cell-free assay |  | 0.5 µM | remaining signal | 94.4% |
| CNC(=O)Nc1ccc2c(c1)[C@@]1(CC2)OC(=O)N(CC(=O)N(Cc2ccc(F)cc2)[C@@H](C)C(F)(F)F)C1=O | cell-free assay, competition with immobilised ligand |  | 1 µM | remaining binding | 100% |
| O=C(Nc1cnn(-c2csc(C(=O)NC3COC3)c2)c1)Nc1ccccc1Cl | enzyme activity, inhibitor |  | 5 µM | remaining activity | 48.7% |
| Oc1cccc(-c2nc(N3CCOCC3)c3oc4ncccc4c3n2)c1 | enzyme activity, inhibitor |  | 10 µM | remaining activity | 104% |
| Cc1ccc(Nc2nccc(N(C)c3ccc4c(C)n(C)nc4c3)n2)cc1S(N)(=O)=O | enzyme activity, inhibitor |  | 0.3 µM | inhibition | 7% |
